This note sets out measurements from ChEMBL document CHEMBL1759946, “Proflavine derivatives as fluorescent imaging agents of amyloid deposits” (Bioorg Med Chem Lett, 2011).

Assay [1] is described as follows: Inhibition of amyloid beta (1 to 40) fibril formation at 10 uM after 8 days by thioflavin T fluorescent dye assay. Put shortly:
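Compound at 10 µM was co-incubated for eight days with Aβ40 (50 µM) in the presence of thioflavin T. Dye fluorescence was read at 485 nm and expressed as percent of the control assay with Aβ40 alone.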

The nature of assay [2]: Induction of amyloid beta 40 fibril disassembly at 1:2 compound:amyloid-beta ratio. Put shortly:
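Fresh preformed Aβ40 fibrils were incubated at 37 °C with compound at a compound/Aβ ratio of 1/2. Disassembly was followed by the change in thioflavin T fluorescence.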

Assay [3] in a line: Inhibition of amyloid beta (1 to 40) fibril formation at 10 uM after 8 days by thioflavin T fluorescent dye assay.
Assay [4] is filed under the species Mus musculus. Put plainly: Binding affinity to beta amyloid plaque in triple transgenic alzheimer disease mouse model hippocampus at 100 uM after 90 mins by fluorescence microscopy. In kind it is tissue-based. In outline: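 Plaque labeling was read from the compound's native fluorescence with fluorescein optics. Plaques were confirmed by thioflavin S staining of adjacent sections. Controls were age-matched wild-type sections, untreated sections and DAPI counterstain.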

The source made the active and inactive calls. The calls are words filed in the database; no cut-off is given here.

One may read the inhibition as how much of the control response was suppressed. `COc1ccc2c(c1)CN1c3ccc(OC)cc3CN2C1CCCCCCCn1cc(COC(=O)Nc2ccc3cc4ccc(NC(C)=O)cc4nc3c2)nn1` showed an inhibition in assay [1] of 50%.

Consider `C#CCOC(=O)Nc1ccc2cc3ccc(NC(C)=O)cc3nc2c1`, for which, in assay [1], the inhibition entry was “Active”.

In assay [1], `CC(=O)Nc1ccc2cc3ccc(NC(=O)Cn4cc(CNC(=O)CCCCC5CCSS5)nn4)cc3nc2c1` (centres undefined) registered an inhibition of 50%.

`COc1cc(/C=C/C(=O)CC(=O)/C=C/c2ccc(O)c(OC)c2)ccc1O`: in assay [2], the Activity turned out to be 90%. In addition, the inhibition in assay [1] was determined as 80%.

In turn, `CC(=O)Nc1ccc2cc3ccc(NC(=O)CCN)cc3nc2c1` returned an inhibition in assay [1] of 50%.

On to `C#CCNC(=O)CCCCC1CCSS1` (racemic), for which, in assay [3], the inhibition entry is “inactive”.

In the case of `COc1ccc2c(c1)CN1c3ccc(OC)cc3CN2C1CCCCCCCN=[N+]=[N-]`, in assay [3], the inhibition entry is “inactive”.

In assay [1], `COc1ccc2c(c1)CN1c3ccc(OC)cc3CN2C1CCCCCCCn1cc(CNCCC(=O)Nc2ccc3cc4ccc(NC(C)=O)cc4nc3c2)nn1` returned an inhibition of 50%. In assay [4], the outcome was Active.

Turning to `CC(=O)Nc1ccc2cc3ccc(NC(=O)CCNC(=O)CCCCC4CCSS4)cc3nc2c1` (centres undefined), the inhibition in assay [1] is 50%.

Regarding `O=C(O)CCCCC1CCSS1` (centres undefined), the Activity in assay [2] was determined as 60%.

`CC(=O)Nc1ccc2cc3ccc(NC(=O)CN=[N+]=[N-])cc3nc2c1` showed an inhibition in assay [1] of 50%.

With `C#CCNCCC(=O)Nc1ccc2cc3ccc(NC(C)=O)cc3nc2c1`, the inhibition in assay [1] is 50%.
